Laboratory results: ChEMBL document CHEMBL4041524, “Synthesis and Characterization of a Novel γ-Aminobutyric Acid Type A (GABAA) Receptor Ligand That Combines Outstanding Metabolic Stability, Pharmacokinetics, and Anxiolytic Efficacy” (J Med Chem, 2016)
Activity calls are given as the source filed them. No cut-off for these calls is given here.

Key:
[1] = target: T1, GABA-A receptor; alpha-1/beta-3/gamma-2 (Homo sapiens, UniProt P14867+P18507+P28472); assay: Binding affinity to human GABAA alpha1beta3gamma2 receptor expressed in HEK293 cells assessed as GABA-induced membrane potential change preincubated for 3 mins followed by addition of GABA measured after 3 mins by FLIPR assay; format: cell-based
T1 sequence (P14867 whole entry): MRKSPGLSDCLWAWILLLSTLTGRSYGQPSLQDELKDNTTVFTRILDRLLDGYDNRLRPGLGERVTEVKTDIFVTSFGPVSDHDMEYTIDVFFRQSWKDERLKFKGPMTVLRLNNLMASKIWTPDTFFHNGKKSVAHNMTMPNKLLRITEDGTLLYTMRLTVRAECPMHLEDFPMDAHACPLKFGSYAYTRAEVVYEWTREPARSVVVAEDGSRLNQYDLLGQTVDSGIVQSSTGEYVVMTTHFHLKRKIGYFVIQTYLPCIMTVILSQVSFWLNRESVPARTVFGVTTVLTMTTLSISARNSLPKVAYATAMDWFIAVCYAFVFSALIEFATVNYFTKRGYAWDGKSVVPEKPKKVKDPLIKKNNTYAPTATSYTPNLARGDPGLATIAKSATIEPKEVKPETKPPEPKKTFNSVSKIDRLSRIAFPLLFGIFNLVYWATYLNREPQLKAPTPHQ
T1 sequence (P18507 whole entry): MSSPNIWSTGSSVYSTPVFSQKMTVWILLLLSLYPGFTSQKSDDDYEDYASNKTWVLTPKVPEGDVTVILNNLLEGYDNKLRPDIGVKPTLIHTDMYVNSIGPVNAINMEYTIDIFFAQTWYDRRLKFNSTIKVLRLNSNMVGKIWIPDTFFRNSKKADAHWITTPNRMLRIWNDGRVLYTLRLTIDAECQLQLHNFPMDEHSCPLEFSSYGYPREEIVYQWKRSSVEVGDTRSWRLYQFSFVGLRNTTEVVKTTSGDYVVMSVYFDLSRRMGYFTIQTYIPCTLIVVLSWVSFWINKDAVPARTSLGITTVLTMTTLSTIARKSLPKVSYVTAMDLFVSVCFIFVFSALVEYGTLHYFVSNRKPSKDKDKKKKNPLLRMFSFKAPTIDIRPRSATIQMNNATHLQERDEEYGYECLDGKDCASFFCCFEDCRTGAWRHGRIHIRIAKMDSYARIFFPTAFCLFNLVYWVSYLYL
T1 sequence (P28472 whole entry): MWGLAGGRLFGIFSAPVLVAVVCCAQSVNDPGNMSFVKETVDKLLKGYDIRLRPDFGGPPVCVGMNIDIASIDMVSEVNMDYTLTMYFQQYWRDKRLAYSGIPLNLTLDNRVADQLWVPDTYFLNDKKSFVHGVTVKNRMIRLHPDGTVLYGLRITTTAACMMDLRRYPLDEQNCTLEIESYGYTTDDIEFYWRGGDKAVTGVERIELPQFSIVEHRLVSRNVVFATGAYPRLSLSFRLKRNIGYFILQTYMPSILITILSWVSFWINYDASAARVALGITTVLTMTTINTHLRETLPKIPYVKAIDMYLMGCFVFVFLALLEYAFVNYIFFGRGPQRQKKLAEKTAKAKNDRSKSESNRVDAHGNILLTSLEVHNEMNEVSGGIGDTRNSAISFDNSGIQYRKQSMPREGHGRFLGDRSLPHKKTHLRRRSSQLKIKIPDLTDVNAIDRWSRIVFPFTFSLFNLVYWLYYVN
Outline: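 Stably transfected HEK293T cells expressing α1β3γ2 (n = 2) or α3β3γ2 (n = 1) GABAARs. Membrane potential was read as fluorescence changes on a FLIPR Tetra, and EC50 was derived.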

Mus musculus = assay: Anxiolytic-like activity in Swiss Webster mouse marble burying model of anxiety assessed as suppression of marble burying activity at 30 mg/kg, ip administered 30 mins prior to test relative to vehicle-control; format: functional, organism-based
Outline: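 Male NIH Swiss Webster mice (n = 10) received vehicle or compound at 10 or 30 mg/kg i.p. 30 min before marble burying testing. Sedation-like behaviour was noted by observation. Analysis was ANOVA with Dunnett's test vs vehicle.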

In the case of `C#Cc1ccc2c(c1)C(c1ccccn1)=NCc1c(-c3cnco3)ncn1-2`, the EC50 [1] is reported as > 20 µM and the Activity (Mus musculus) is reported as “Active”.
